Measured values from ChEMBL document CHEMBL1287654, “Anticancer activity of N-bis(trifluoromethyl)alkyl-N'-(polychlorophenyl) and N'-(1,2,4-triazolyl) ureas” (2010).

Tests used:
Assay type in all cases: functional
HOP-62 = assay: Growth inhibition of human HOP62 cells after 48 hrs by sulforhodamine B assay; details: HOP-62, 48 h
Procedure, shortened: (§1)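 NCI 60-cell-line main test over a five-log dose range. GI50 is the molar concentration giving half-growth inhibition, reported as log molar. Subpanel values are median GI50 across that subpanel's lines. Where 50% inhibition was not reached within the tested interval, the highest tested concentration was used.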

HCT-116 = assay: Growth inhibition of human HCT116 cells after 48 hrs by sulforhodamine B assay; details: HCT-116, 48 h; procedure, shortened: as §1
MDA-MB-231 = assay: Growth inhibition of human MDA-MB-231 cells after 48 hrs by sulforhodamine B assay; details: MDA-MB-231, 48 h; procedure, shortened: as §1
SR = assay: Growth inhibition of human SR cells after 48 hrs by sulforhodamine B assay
Procedure, shortened: (§2)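 NCI 60-cell-line main screen across nine tumor types, with five log dose range per compound. GI50 is the molar concentration giving half growth inhibition, reported as the log of the molar concentration that inhibits 50% net cell growth.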

NCI-H522 = assay: Growth inhibition of human NCI-H522 cells after 48 hrs by sulforhodamine B assay; details: NCI-H522, 48 h; procedure, shortened: as §1
SW-620 = assay: Growth inhibition of human SW620 cells after 48 hrs by sulforhodamine B assay; details: SW-620, 48 h; procedure, shortened: as §2
RXF 393 = assay: Growth inhibition of human RXF393 cells after 48 hrs by sulforhodamine B assay; details: RXF 393, 48 h; procedure, shortened: as §1
HCC 2998 = assay: Growth inhibition of human HCC2998 cells after 48 hrs by sulforhodamine B assay; details: HCC 2998, 48 h; procedure, shortened: as §1
A498 = assay: Growth inhibition of human A498 cells after 48 hrs by sulforhodamine B assay; details: A498, 48 h; procedure, shortened: as §1
BT-549 = assay: Growth inhibition of human BT549 cells after 48 hrs by sulforhodamine B assay; details: BT-549, 48 h; procedure, shortened: as §1
SF-268 [1] = assay: Growth inhibition of human SF268 cells after 48 hrs by sulforhodamine B assay; details: SF-268, 48 h; procedure, shortened: as §1
NCI/ADR-RES = assay: Growth inhibition of human NCI/ADR-RES cells after 48 hrs by sulforhodamine B assay; procedure, shortened: as §1
[2] = Growth inhibition of human CNS cancer cell after 48 hrs by sulforhodamine B assay; details: Cancer cell lines; procedure, shortened: as §1
HT-29 = assay: Growth inhibition of human HT-29 cells after 48 hrs by sulforhodamine B assay; details: HT-29, 48 h; procedure, shortened: as §1
SNB-75 = assay: Growth inhibition of human SNB75 cells after 48 hrs by sulforhodamine B assay; details: SNB-75, 48 h; procedure, shortened: as §2
[3] = Growth inhibition of human leukemia cell after 48 hrs by sulforhodamine B assay
Procedure, shortened: (§3)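 Subpanel median growth inhibitory concentration: the average sensitivity of each tumor-type subpanel of the NCI 60-cell-line panel, derived from per-cell-line GI50 values. GI50 values came from a five log dose range and are expressed as log molar concentration for 50% net growth inhibition.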

SF-539 = assay: Growth inhibition of human SF539 cells after 48 hrs by sulforhodamine B assay; details: SF-539, 48 h; procedure, shortened: as §1
HOP-92 = assay: Growth inhibition of human HOP92 cells after 48 hrs by sulforhodamine B assay; details: HOP-92, 48 h; procedure, shortened: as §1
IGROV-1 = assay: Growth inhibition of human IGROV1 cells after 48 hrs by sulforhodamine B assay; details: IGROV-1, 48 h; procedure, shortened: as §1
SF-268 [4] = assay: Growth inhibition of human SF268 cells assessed as cell growth at 100 uM after 48 hrs by sulforhodamine B assay relative to control; details: SF-268, 48 h, read-out: Activity
Procedure, shortened: (§4)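 One-dose pre-test on MCF7, NCI-H460 and SF-268. Cells were inoculated and pre-incubated on a microtiter plate, then given a single 10^-4 M dose and incubated 48 h. Growth was read spectrophotometrically and expressed as percent of untreated control cells; negative values indicate cell kill.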

[5] = Growth inhibition of human non-small lung cancer cell after 48 hrs by sulforhodamine B assay; details: Cancer cell lines; procedure, shortened: as §3
MOLT-4 = assay: Growth inhibition of human MOLT4 cells after 48 hrs by sulforhodamine B assay; details: MOLT-4, 48 h; procedure, shortened: as §1
UO-31 = assay: Growth inhibition of human UO31 cells after 48 hrs by sulforhodamine B assay; details: UO-31, 48 h; procedure, shortened: as §2
ACHN = assay: Growth inhibition of human ACHN cells after 48 hrs by sulforhodamine B assay; procedure, shortened: as §1
M14 = assay: Growth inhibition of human M14 cells after 48 hrs by sulforhodamine B assay; details: M14, 48 h; procedure, shortened: as §1
CAKI-1 = assay: Growth inhibition of human Caki1 cells after 48 hrs by sulforhodamine B assay; details: CAKI-1, 48 h; procedure, shortened: as §1
TK-10 = assay: Growth inhibition of human TK10 cells after 48 hrs by sulforhodamine B assay; details: TK-10, 48 h; procedure, shortened: as §2
NCI-H460 = assay: Growth inhibition of human NCI-H460 cells assessed as cell growth at 100 uM after 48 hrs by sulforhodamine B assay relative to control; details: NCI-H460, 48 h, read-out: Activity; procedure, shortened: as §4
NCI-H226 = assay: Growth inhibition of human NCI-H226 cells after 48 hrs by sulforhodamine B assay; details: NCI-H226, 48 h; procedure, shortened: as §1
UACC-62 = assay: Growth inhibition of human UACC62 cells after 48 hrs by sulforhodamine B assay; details: UACC-62, 48 h; procedure, shortened: as §2
MCF7 = assay: Growth inhibition of human MCF7 cells assessed as cell growth at 100 uM after 48 hrs by sulforhodamine B assay relative to control; details: MCF7, 48 h, read-out: Activity; procedure, shortened: as §4
[6] = Growth inhibition of human breast cancer cell after 48 hrs by sulforhodamine B assay; details: Cancer cell lines; procedure, shortened: as §3
[7] = Growth inhibition of human melanoma cell after 48 hrs by sulforhodamine B assay; procedure, shortened: as §3
[8] = Growth inhibition of human Hs 578T cells after 48 hrs by sulforhodamine B assay; procedure, shortened: as §1
MDA-MB-435 = assay: Growth inhibition of human MDA-MB-435 cells after 48 hrs by sulforhodamine B assay; details: MDA-MB-435, 48 h; procedure, shortened: as §1
DU-145 = assay: Growth inhibition of human DU145 cells after 48 hrs by sulforhodamine B assay; details: DU-145, 48 h; procedure, shortened: as §1
[9] = Growth inhibition of human renal cancer cell after 48 hrs by sulforhodamine B assay; details: Cancer cell lines; procedure, shortened: as §3
SK-MEL-5 = assay: Growth inhibition of human SK-MEL-5 cells after 48 hrs by sulforhodamine B assay; details: SK-MEL-5, 48 h; procedure, shortened: as §1
OVCAR-5 = assay: Growth inhibition of human OVCAR5 cells after 48 hrs by sulforhodamine B assay; details: OVCAR-5, 48 h; procedure, shortened: as §1
PC-3 = assay: Growth inhibition of human PC3 cells after 48 hrs by sulforhodamine B assay; details: PC-3, 48 h; procedure, shortened: as §1
SK-OV-3 = assay: Growth inhibition of human SKOV3 cells after 48 hrs by sulforhodamine B assay; details: SK-OV-3, 48 h; procedure, shortened: as §1
UACC-257 = assay: Growth inhibition of human UACC257 cells after 48 hrs by sulforhodamine B assay; details: UACC-257, 48 h; procedure, shortened: as §2
MDA-N = assay: Growth inhibition of human MDA-N cells after 48 hrs by sulforhodamine B assay; procedure, shortened: as §1
786-0 = assay: Growth inhibition of human 786-0 cells after 48 hrs by sulforhodamine B assay; details: 786-0, 48 h; procedure, shortened: as §1

With `CC(NC(=O)Nc1cc(Cl)ccc1Cl)(C(F)(F)F)C(F)(F)F` the GI50 (HOP-62) was 63.1 µM, the GI50 (HCT-116) was 4.9 µM and the GI50 (MDA-MB-231) was 30.2 µM. For the same compound, the GI50 (SR) was 7.41 µM, the GI50 (NCI-H522) was 3.09 µM and the GI50 (SW-620) was > 100 µM. For the same compound, the GI50 (RXF 393) was 77.6 µM, the GI50 (HCC 2998) was 3.8 µM and the GI50 (A498) was > 100 µM. The GI50 (BT-549) was > 100 µM, the GI50 (SF-268 [1]) was 72.4 µM and the GI50 (NCI/ADR-RES) was 5.89 µM. It also gave a GI50 [2] of 20 µM, a GI50 (HT-29) of 3.72 µM and a GI50 (SNB-75) of 4.07 µM. For the same compound, the GI50 [3] was 9.12 µM, the GI50 (SF-539) was 30.2 µM and the GI50 (HOP-92) was 6.92 µM. The GI50 (IGROV-1) was 17.8 µM, the growth at 100 µM (SF-268 [4]) was 50% and the GI50 [5] was 9.77 µM. It also gave a GI50 (MOLT-4) of 9.55 µM, a GI50 (UO-31) of 2.4 µM and a GI50 (ACHN) of 5.13 µM. For the same compound, the GI50 (M14) was > 100 µM, the GI50 (CAKI-1) was 19.1 µM and the GI50 (TK-10) was 19.5 µM. The growth at 100 µM (NCI-H460) was 17%, the GI50 (NCI-H226) was 19.5 µM and the GI50 (UACC-62) was > 100 µM. For the same compound, the growth at 100 µM (MCF7) was 34%, the GI50 [6] was 61.7 µM and the GI50 [7] was 36.3 µM. For the same compound, the GI50 [8] was 3.16 µM, the GI50 (MDA-MB-435) was > 100 µM and the GI50 (DU-145) was 9.55 µM. For the same compound, the GI50 [9] was 15.1 µM, the GI50 (SK-MEL-5) was 25.1 µM and the GI50 (OVCAR-5) was > 100 µM. The GI50 (PC-3) was 3.47 µM, the GI50 (SK-OV-3) was > 100 µM and the GI50 (UACC-257) was 75.9 µM. The GI50 (MDA-N) was > 100 µM and the GI50 (786-0) was 9.77 µM.
With `CCC(NC(=O)Nc1cc(Cl)ccc1Cl)(C(F)(F)F)C(F)(F)F` the GI50 (HOP-62) was 10.7 µM, the GI50 (HCT-116) was 3.24 µM and the GI50 (MDA-MB-231) was 3.31 µM. For the same compound, the GI50 (SR) was 3.39 µM, the GI50 (NCI-H522) was 2.82 µM and the GI50 (SW-620) was 5.25 µM. It also gave a GI50 (RXF 393) of 10 µM, a GI50 (HCC 2998) of 1.15 µM and a GI50 (A498) of 4.17 µM. For the same compound, the GI50 (BT-549) was 10.5 µM, the GI50 (SF-268 [1]) was 4.79 µM and the GI50 (NCI/ADR-RES) was 4.17 µM. The GI50 [2] was 4.47 µM, the GI50 (HT-29) was 3.31 µM and the GI50 (SNB-75) was 3.63 µM. For the same compound, the GI50 [3] was 3.8 µM, the GI50 (SF-539) was 9.55 µM and the GI50 (HOP-92) was 4.68 µM. For the same compound, the GI50 (IGROV-1) was 5.62 µM, the growth at 100 µM (SF-268 [4]) was -99% and the GI50 [5] was 3.72 µM. It also gave a GI50 (MOLT-4) of 3.72 µM, a GI50 (UO-31) of 2.63 µM and a GI50 (ACHN) of 3.89 µM. The GI50 (M14) was 5.13 µM, the GI50 (CAKI-1) was 4.57 µM and the GI50 (TK-10) was 2.24 µM. The growth at 100 µM (NCI-H460) was -100%, the GI50 (NCI-H226) was 6.17 µM and the GI50 (UACC-62) was 4.17 µM. It also gave a growth at 100 µM (MCF7) of -89%, a GI50 [6] of 5.5 µM and a GI50 [7] of 5.25 µM. It also gave a GI50 [8] of 5.25 µM, a GI50 (MDA-MB-435) of 5.13 µM and a GI50 (DU-145) of 4.68 µM. It also gave a GI50 [9] of 3.89 µM, a GI50 (SK-MEL-5) of 6.61 µM and a GI50 (OVCAR-5) of 4.79 µM. The GI50 (PC-3) was 2.19 µM, the GI50 (SK-OV-3) was 10.7 µM and the GI50 (UACC-257) was 4.79 µM. For the same compound, the GI50 (MDA-N) was 4.17 µM and the GI50 (786-0) was 4.37 µM.
